Experimental data gathered from unrelated publications.
Compare with care: the assays were run in different laboratories.

COc1cccc2c1C(=O)c1c(O)c3c(c(O)c1C2=O)C[C@@](O)(C(=O)CO)C[C@@H]3O[C@H]1C[C@H](N)[C@H](O)[C@H](C)O1 — IC50 (BGC-823; cell growth or viability; 96 h): 0.0818 µM
COc1cc(Cn2nc(-c3ccc(CO)o3)c3ccccc32)ccn1 — IC50 (CC-LP-1; cell growth or viability; ATP luminescence): > 46 µM
CONC(=O)c1cccc2c1cc(C)n2-c1nc2c(c(NCc3ccccc3)n1)CCCN2 — IC50 (KMS-11; cell growth or viability; 72 h): 2.1 µM
O=C(NS(=O)(=O)c1ccc(C(F)(F)F)cc1)c1cc2ccccc2n1Cc1ccc(Br)c2ccccc12 — IC50 (mouse BMDM; IL-1β release; inhibitor; ELISA; LPS-stimulated): 7.28 µM
O=C(NO)c1ccc(Cn2cnc3c(Nc4ccc(Cl)cc4)ncnc32)cc1 — IC50 (HEL; cell growth or viability; MTT; 72 h): 0.77 µM
Cc1cc(NS(=O)(=O)c2ccc(NC(=O)/C(C#N)=C/c3ccc(N4CCCC4)cc3)cc2)no1 — IC50 (HSF; cell growth or viability; MTT; 48 h): > 200 µM
Cc1cnc(CNC(=O)c2c(=O)c3ccc(N4CCCN(C)CC4)nc3n3c2sc2ccccc23)cn1 — IC50 (SNU-449; cell growth or viability; imaging; 72 h): 0.37 µM
Cc1cc2c(C(=O)O)cccc2n1-c1nc2c(c(NCc3ccccc3)n1)CCCN2 — IC50 (KMS-11; cell growth or viability; 72 h): 0.9 µM
OCc1ccc(-c2nn(Cc3cccnc3)c3cccnc23)o1 — IC50 (CC-LP-1; cell growth or viability; ATP luminescence): > 46 µM
Nc1ccccc1NC(=O)c1ccc(Cn2cnc3c(Nc4ccc(Br)cc4F)ncnc32)cc1 — IC50 (NB-4; cell growth or viability; MTT; 72 h): 0.39 µM
CNC(=O)c1cc(Oc2ccc(NC(=O)Nc3ccc(Cl)c(C(F)(F)F)c3)cc2)ccn1 — IC50 (SNU-449; cell growth or viability; imaging; 72 h): 6.37 µM
OCc1ccc(-c2nn(Cc3ccccc3)c3ccccc23)o1 — IC50 (CC-LP-1; cell growth or viability; ATP luminescence): > 46 µM
C(=N\Nc1cc(N/N=C/c2ccc3ccccc3n2)nc(-c2ccccc2)n1)/c1ccc2ccccc2n1 — IC50 (BGC-823; cell growth or viability; MTT; 48 h): 9.12 µM
COc1cccc2c1C(=O)c1c(O)c3c(c(O)c1C2=O)C[C@@](O)(C(=O)CO)C[C@@H]3O[C@H]1C[C@H](N)[C@H](O)[C@H](C)O1 — IC50 (H69AR; cell growth or viability; MTT; 75 h): 22.5 µM
Cc1cc(NS(=O)(=O)c2ccc(NC(=O)/C(C#N)=C/c3ccc(N4CCOCC4)cc3)cc2)no1 — IC50 (HSF; cell growth or viability; MTT; 48 h): > 200 µM
CCC(=CCc1c(O)cc2c(c1O)C(=O)C[C@H](c1ccccc1O)O2)CC — IC50 (HeLa; cell growth or viability; MTT; 48 h): 37.4 µM
OCc1ccc(-c2nn(Cc3cccnc3)c3ccccc23)o1 — IC50 (CC-LP-1; cell growth or viability; ATP luminescence): ~46 µM
COc1ccc(Nc2ncnc3c2ncn3Cc2ccc(C(=O)NO)cc2)cc1 — IC50 (HEL; cell growth or viability; MTT; 72 h): 0.8 µM
Cc1nc(Nc2ncc(C(=O)Nc3c(C)cccc3Cl)s2)cc(N2CC[C@H](O)C2)n1 — IC50 (P3HR-1; cell growth or viability; ATP luminescence; 72 h): > 10 µM
CNC(=O)c1cc(Oc2ccc(NC(=O)Nc3ccc(Cl)c(C(F)(F)F)c3)cc2)ccn1 — IC50 (BGC-823; cell growth or viability; MTT; 48 h): 6.08 µM
O=C(NO)c1ccc(Cn2cnc3c(Nc4cccc([N+](=O)[O-])c4)ncnc32)cc1 — IC50 (HEL; cell growth or viability; MTT; 72 h): 2.07 µM
COc1cnccc1Cn1nc(-c2ccc(CO)o2)c2ccccc21 — IC50 (CC-LP-1; cell growth or viability; ATP luminescence): > 46 µM
O=C(CSc1nc2ccccc2s1)N/N=C/c1ccc(OCC(=O)Nc2ccc([N+](=O)[O-])cc2)cc1 — IC50 (HEL 299; cell growth or viability; MTS; 72 h): > 100 µM
CN(C)c1cccc2c(S(=O)(=O)NCCCCN=C=S)cccc12 — IC50 (HDFa; cell growth or viability; MTT; 24 h): 28.4 µM
O=C(CSc1nc2ccccc2s1)N/N=C/c1ccc(OCC(=O)Nc2cccc(Cl)c2)cc1 — IC50 (HEL 299; cell growth or viability; MTS; 72 h): > 100 µM
NCc1ccc(-c2nn(Cc3ccccc3)c3ccccc23)o1 — IC50 (CC-LP-1; cell growth or viability; ATP luminescence): > 46 µM
O=c1[nH]cc(F)c(=O)[nH]1 — IC50 (BGC-823; cell growth or viability; MTT; 48 h): 15.2 µM
Nc1ccccc1NC(=O)c1ccc(Cn2cnc3c(Nc4ccc(Cl)cc4)ncnc32)cc1 — IC50 (NB-4; cell growth or viability; MTT; 72 h): 0.73 µM
O=C(CSc1nc2ccccc2s1)N/N=C/c1ccc(OCC(=O)Nc2cccc(Br)c2)cc1 — IC50 (HEL 299; cell growth or viability; MTS; 72 h): > 100 µM
O=C(NO)c1ccc(Cn2cnc3c(Nc4ccc(Br)cc4F)ncnc32)cc1 — IC50 (NB-4; cell growth or viability; MTT; 72 h): 1.41 µM
OCc1ccc(-c2nn(Cc3ccncc3)c3cccnc23)o1 — IC50 (CC-LP-1; cell growth or viability; ATP luminescence): > 46 µM
COc1ccc(Nc2ncnc3c2ncn3Cc2ccc(C(=O)Nc3ccccc3N)cc2)cc1 — IC50 (NB-4; cell growth or viability; MTT; 72 h): 2.44 µM
Cc1cc(NS(=O)(=O)c2ccc(NC(=O)/C(C#N)=C/c3ccc(N4CCCCC4)cc3)cc2)no1 — IC50 (HSF; cell growth or viability; MTT; 48 h): > 200 µM
O=C(NO)c1ccc(Cn2cnc3c(Nc4ccc(F)c(Cl)c4)ncnc32)cc1 — IC50 (HEL; cell growth or viability; MTT; 72 h): 3.54 µM
COc1cccc(Cn2nc(-c3ccc(CO)o3)c3ccccc32)c1 — IC50 (CC-LP-1; cell growth or viability; ATP luminescence): > 46 µM
